Hit rate of the full screen: of about 330,000 compounds, about 350 (0.11%) were called active. The sample holds actives, similar compounds and a random draw of the others, so the mix is not that of the screen. Unmarked numbers belong to inactive results.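 How the source made its calls: active means activation more than six SD over the plate average, tested at 20 µM; inactive means the rest.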
Molecular target: Apelin receptor (Homo sapiens) (UniProt P35414)
Experiment: APJ activation via beta-arrestin recruitment – CHO-K1 cells, PathHunter beta-arrestin, luminescence, primary screen (AID 2520);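 further: 0% = DMSO alone and 100% = apelin-13 at 10 nM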
Details: at 20 µM, hits give high values, 0% DMSO wells, 100% apelin
How it was run: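 assay system = CHO-K1 APJ beta-arrestin complementation cell line | input = cell density 1000 per well | dosing = compound 20 µM once, DMSO 1% | timing = compound 90 min 25 °C, reagent 1 h | measured by = luminescence from split beta-galactosidase complementation, Galacton Star/Emerald II substrate | read-out basis = APJ agonist activity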

Chain of Apelin receptor (Homo sapiens) (P35414 whole entry, looked up): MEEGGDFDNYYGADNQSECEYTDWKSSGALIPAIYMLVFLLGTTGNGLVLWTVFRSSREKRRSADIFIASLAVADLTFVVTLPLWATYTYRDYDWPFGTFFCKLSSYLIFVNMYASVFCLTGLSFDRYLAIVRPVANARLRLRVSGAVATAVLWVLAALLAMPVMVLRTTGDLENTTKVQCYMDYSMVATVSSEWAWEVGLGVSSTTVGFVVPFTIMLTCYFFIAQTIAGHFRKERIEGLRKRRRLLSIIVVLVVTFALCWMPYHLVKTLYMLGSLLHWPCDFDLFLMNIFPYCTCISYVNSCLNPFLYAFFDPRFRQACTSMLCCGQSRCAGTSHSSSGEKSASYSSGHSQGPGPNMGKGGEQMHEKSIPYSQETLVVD

First: CCCCc1cc(=O)oc2c(C)c(OCC(=O)N3CCC(C(N)=O)CC3)ccc12
Second: CCN1CCN(C(=O)CCN2C(=O)c3ccccc3C2=O)CC1
The activation of the first is lower: -4.2% for the first, -1.85% for the second.

Going from `CCOc1ccc(/C=C/C(=O)N(CC)CC(=O)NCc2cccs2)cc1OC` to `Cc1ccnc(NC(=O)CCC(=O)N(CC(=O)NCCc2ccccc2)Cc2cccs2)c1`, the activation falls from 8.54% to -3.93%.

First: Cc1nnc(SCC(=O)NC(=O)NC2CCCC2)n1N
Second: O=C(NC1CCCC1)C(NS(=O)(=O)c1ccc(Br)s1)c1ccccc1 (stereo not given)
The activation of the first is lower: -4.56% for the first, 1.83% for the second.

Going from `COc1ccc2c(c1)N(C)/C(=C1/SC(=S)N(NC(C)=O)C1=O)S2` to `COc1cccc2c(O)cc(=O)n(C)c12`, the activation falls from -1.51% to -2.86%.

Going from `O=C1NC(c2ccccc2)=NC1(Nc1ccccn1)C(F)(F)F` (stereo not given) to `CN(CCc1ccccn1)C(=O)c1ccc(OC2CCN(Cc3ccccn3)CC2)cc1`, the activation falls from 1.8% to -8.78%.

First: Cc1ccsc1C(=O)OCC(=O)Nc1cccc(F)c1
Second: N#Cc1cccc(NC(=O)COC(=O)c2ccccc2C(=O)c2ccc(Cl)c([N+](=O)[O-])c2)c1
The activation of the first is lower: -4.87% for the first, -0.51% for the second.

First: COc1ccc(-n2c(=O)[nH]c3cc(C(=O)NCCc4ccc(OC)c(OC)c4)ccc3c2=O)c(OC)c1
Second: COc1ccc(C)cc1NC(=O)CSc1nnc(CC(=O)Nc2ccccc2F)n1C
The activation of the first is higher: -2.2% for the first, -3.35% for the second.

Compared with `Cc1ccc2c(c1)NCC(C(=O)NC1CCC(C)CC1)O2` (stereo not given), `COc1ccc(C)cc1N(CC(=O)NC(C)c1ccccc1)S(C)(=O)=O` (stereo not given) is lower in activation: -1.38% for the first, -1.79% for the second.

First: N#CC1=C(N)N(c2ccc(F)cc2)C(=O)C1
Second: O=C1C=CC(=O)N1c1ccc(N2CCCCC2)cc1
The activation of the first is higher: -4.08% for the first, -5.18% for the second.

First: CC(=O)Nc1ccc(NC(=O)C(C)n2c3ccccc3c3nc(=O)cc(C)n32)cc1 (stereo not given)
Second: CC(=O)NC(=S)Nc1ccc(NC(=O)c2cccnc2)cc1
The activation of the first is lower: -3.18% for the first, 3.75% for the second.

Compared with `CCOC(=O)C1=C(CC)OC(N)=C(C#N)C1c1ccc(F)cc1F` (stereo not given), `Cc1ccc(C(=O)C(C)OC(=O)Cc2n[nH]c(=O)c3ccccc23)cc1C` (stereo not given) is higher in activation: -3.78% for the first, 6.72% for the second.

Going from `Cc1nc(N2CCOCC2)nc2c1CCCC2` to `Cc1cccc(NC(=O)c2sc3nc(N4CCOCC4)c4c(c3c2N)CCCC4)c1`, the activation falls from 0.237% to -11.8%.

Compared with `Cc1cc(NS(=O)(=O)c2ccc(NC(=O)c3cccnc3)cc2)nc(C)n1`, `NS(=O)(=O)c1ccc(CCNC(=O)COC(=O)COc2cccc(C(F)(F)F)c2)cc1` is lower in activation: 1.41% for the first, -3.07% for the second.

Compared with `C=CCOc1ccccc1NC(=O)CN1C(=O)CNC1=O`, `O=C(Nc1cccc([N+](=O)[O-])c1)N1CCc2ccccc2C1` is higher in activation: -2.49% for the first, -0.709% for the second.

Compared with `COc1cc2c(cc1OC)C(=O)NCC(C)(C)O2`, `CCCCn1nnnc1NCc1cc(OC)c(OC)c(OC)c1` is lower in activation: -0.328% for the first, -4.13% for the second.

Compared with `CC(C)=CCCC(C)CN1CCC(n2nccc2NC(=O)c2ccccc2)CC1` (stereo not given), `CCc1ccc2c(c1)cc(CN(C(=S)Nc1ccccc1Cl)C1CC1)c1nnnn12` is higher in activation: 1.47% for the first, 4.19% for the second.

Going from `CCCn1c(=S)[nH]c2ccc(C(F)(F)F)cc21` to `CCCS(=O)(=O)N1CCN=C1SCc1cccc(F)c1`, the activation rises from 0.385% to 2.13%.

First: Cc1ccc(O/C=C2\OC(=O)c3ccccc32)cc1
Second: CCc1ccc(CN(C)C(=O)CCc2nnc(-c3ccc(-c4ccccc4)cc3)o2)nc1
The activation of the first is higher: -1.88% for the first, -3.94% for the second.

Compared with `O=C(OCC(=O)c1cccs1)c1ccc([N+](=O)[O-])o1`, `Cc1cccc2cc(CN(Cc3cccs3)C(=S)NCc3ccco3)c(=O)[nH]c12` is lower in activation: 3.99% for the first, -1.92% for the second.

Compared with `COC(=O)Cc1cnc(NC(=O)CSc2nc(C(C)C)cc(=O)[nH]2)s1`, `COCCCNC(=S)N(CCN(C)C)Cc1cc2cc3c(cc2[nH]c1=O)OCCO3` is lower in activation: -1.9% for the first, -4.21% for the second.

Work on `O=C1NC(=Nc2ccc(Cl)cc2)SC1Cc1cccc(Cl)c1Cl` (stereo not given) yielded an activation of -3.58%.

For `Nc1nc(-c2sc3nc4c(cc3c2N)CCCC4)nc(N2CCOCC2)n1`, the activation was 12.3% (active).
In the case of `Cc1ccc2nc(-c3ccc(NC(=O)c4cccnc4)cc3)oc2c1`, the activation is reported as 14.6% (active).
For `Cc1cc(C)c2[nH]c(=O)c(CN(Cc3ccccc3)C(=S)NCCCN(C)C)cc2c1`, the activation was 20.2% (active).
For `CCCCCCc1cc2cc(-c3nnc(-c4ccccc4)o3)c(=O)oc2cc1O`, the activation was 30.8% (active).
